Assay outcomes (PubChem BioAssay)
INS-1E ATP HTS: protection of INS-1E cells from cytokine death, primary screen, ATP luminescence, single point | INS-1E cytokine-induced death, 48 h; normalised: neutral wells 0, positive control 100 | protection from cytokine-induced ATP loss, % at 10 µM | 20,000 compounds, 0.1% hits | AID 488910, 2010;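 active means mean replicate protection from cytokine-induced ATP loss at least 50% and at least 75% of replicates each reaching 50%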
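Assay system – rat INS-1E insulinoma cell line · Quantity – 8000 cells per well · Buffer or medium – RPMI without phenol red, 5% FBS · Schedule – 48 h co-treatment, 10 min post-lysis read · Technique – luminescent ATP assay (CellTiter-Glo)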
T cruzi intra: inhibitors of intracellular Trypanosoma cruzi, primary screen, cell-based, plate reader, single point, set 2; intracellular Trypanosoma cruzi in host cells; activity score (inhibition), % at 5.01 µM; 22,000 compounds, 4.9% hits; AID 651903, 2012; in the data active means activity score above about 55%;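 further: parasites and compound incubated about four days before reading; 0% = median of neutral control wells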
YB-1 expression: inhibitors of YB-1 gene expression, primary screen, cell-based, fluorescence | AID 434959, 2010 | delta delta Cp (YB-1 minus CDIP) (concentration not given with the values) | 30,000 compounds, 0.37% hits | U2OS, qRT-PCR YB-1 vs CDIP delta delta Cp, 16 h; hits give high values; zero = DMSO, each unit about twofold;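 active means delta delta Cp rounded down to an integer at or above 3, about 3 SD of DMSO wells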;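 further: higher means less YB-1 transcript or more CDIP transcript relative to DMSO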
The depositor's hits bear a star; ? = inconclusive; / = no result shown. The sample as a whole holds a higher share of hits than the screen did.

SMILES	INS-1E ATP HTS	T cruzi intra	YB-1 expression
COc1ccc(NC(=O)Nc2cccc3c2O[C@H](CN(C)C(=O)Nc2c(C)noc2C)[C@H](C)CN([C@@H](C)CO)C3=O)cc1	12.4	25.2	-0.205
C[C@H]1CN([C@@H](C)CO)C(=O)Cc2cc(NC(=O)Nc3ccc4c(c3)OCO4)ccc2O[C@H]1CN(C)Cc1ccc(-c2ccccc2)cc1	-38.9	76.4*	-0.423
C[C@@H]1CN([C@@H](C)CO)C(=O)c2cccc(NC(=O)NC3CCCCC3)c2O[C@@H]1CN(C)Cc1ccc(Cl)c(Cl)c1	-18.5	-51.6	0.579
C=CCSc1nnc(-c2ccc(C)cc2)o1	/	/	0.193
O=C(O)C1=C[C@@H](c2ccccc2)C[C@@H](OCc2ccc(CO)cc2)O1	/	/	-0.228
C[C@H](CO)N1C[C@H](C)[C@H](CN(C)C(=O)Nc2ccccc2)Oc2ncc(-c3cccc(C(F)(F)F)c3)cc2C1=O	/	63.9*	0.0882
COc1ccc(NC(=O)Nc2ccc3c(c2)CC(=O)N([C@@H](C)CO)C[C@H](C)[C@H](CN(C)S(=O)(=O)c2ccc(OC)cc2)O3)cc1	9.0	-3.4	-0.289
CSc1sc(C#N)c2c1C(=O)CC(c1ccccc1)C2 (centres undefined)	/	/	-0.443
C[C@H]1CN([C@@H](C)CO)C(=O)c2cccc(NC(=O)Nc3ccc(F)cc3)c2O[C@H]1CN(C)Cc1ccc(Cl)c(Cl)c1	-11.6	-33.2	0.194
C[C@@H]1CN([C@H](C)CO)C(=O)c2cccc(NC(=O)c3cnccn3)c2O[C@@H]1CN(C)Cc1ccc(Cl)c(Cl)c1	-19.6	26.1	-0.52
C[C@@H]1CN([C@H](C)CO)C(=O)c2cccc(N(C)C)c2O[C@H]1CN(C)Cc1ccc2c(c1)OCO2	3.8	10.1	0.244
COc1ccc(NC(=O)N(C)C[C@@H]2Oc3c(NC(=O)Nc4ccc(C(F)(F)F)cc4)cccc3C(=O)N([C@H](C)CO)C[C@H]2C)cc1	-11.7	59.9*	0.105
COc1ccc(S(=O)(=O)N(C)C[C@@H]2Oc3ncc(C#Cc4ccc(OC)c(OC)c4)cc3C(=O)N([C@H](C)CO)C[C@@H]2C)cc1	/	42.9	-0.185
Cc1cc(C(F)(F)F)c2c(n1)sc1c(=O)[nH]c(C)nc12	/	/	-0.00623
C[C@@H]1CN([C@@H](C)CO)C(=O)Cc2cc(NS(=O)(=O)c3ccc(Cl)cc3)ccc2O[C@@H]1CN(C)S(=O)(=O)c1ccc(Cl)cc1	-5.0	67.0*	0.0456
C[C@@H]1CN([C@@H](C)CO)C(=O)c2cccc(NC(=O)NC3CCCCC3)c2O[C@H]1CN(C)Cc1ccc(C(F)(F)F)cc1	-6.2	84.6*	0.0407
CSc1ccccc1NC(=O)c1cc2n(n1)C(C(F)(F)F)C1CCc3ccccc3C1N2 (centres undefined)	/	/	0.274
CC1(C)CC(=O)C(C=NC(CO)(CO)CO)=C(O)C1	/	/	0.532
Cc1noc(C)c1S(=O)(=O)Nc1ccc2c(c1)C(=O)N([C@H](C)CO)C[C@H](C)[C@H](CN(C)Cc1ccc3c(c1)OCO3)O2	-10.7	58.2*	-0.249
C[C@H]1CN([C@@H](C)CO)C(=O)Cc2cc(NS(=O)(=O)c3ccc(Cl)cc3)ccc2O[C@H]1CN(C)S(=O)(=O)c1ccc(Cl)cc1	-4.2	-1.0	-0.00552
C[C@H]1CN([C@@H](C)CO)C(=O)Cc2cc(NC(=O)Nc3ccc(C(F)(F)F)cc3)ccc2O[C@H]1CN(C)Cc1ccc(-c2ccccc2)cc1	-78.8	53.6	0.0794
COc1ccc2ccc(=O)oc2c1C(OC(C)=O)C(=O)C(C)C (centres undefined)	/	/	0.614
Cc1ccc(/C=N/NC(=O)c2ccccn2)o1	-2.9	2.0	0.069
O=C(N/N=C/c1cc(Br)c(O)c(Br)c1)c1ccccn1	7.2	-13.0	0.198
COc1ccc(CN(C)C[C@H]2Oc3ccc(NC(=O)Nc4ccc(C(F)(F)F)cc4)cc3CC(=O)N([C@@H](C)CO)C[C@@H]2C)cc1	-6.7	12.1	-0.511
SMILES	INS-1E ATP HTS	T cruzi intra	YB-1 expression
C[C@H](CO)N1C[C@H](C)[C@@H](CN(C)Cc2ccc(Cl)c(Cl)c2)Oc2c(NC(=O)Nc3ccc(F)cc3)cccc2C1=O	-22.6	18.5	0.256
Cc1noc(C)c1S(=O)(=O)Nc1ccc2c(c1)C(=O)N([C@@H](C)CO)C[C@@H](C)[C@H](CN(C)C(=O)Nc1ccc(C(F)(F)F)cc1)O2	0.3	-0.3	-0.324
C[C@H](CO)N1C[C@H](C)[C@H](CN(C)Cc2ccc(Cl)c(Cl)c2)Oc2c(NC(=O)C3CCCCC3)cccc2C1=O	-40.7	14.2	-0.349
C[C@@H]1CN([C@@H](C)CO)C(=O)Cc2cc(NC(=O)Nc3ccc(C(F)(F)F)cc3)ccc2O[C@@H]1CN(C)Cc1ccccc1	-32.5	57.5*	-0.105
Cc1noc(C)c1S(=O)(=O)Nc1ccc2c(c1)C(=O)N([C@H](C)CO)C[C@H](C)[C@H](CN(C)C(=O)Nc1ccc(C(F)(F)F)cc1)OCCCC[C@@H](C)O2	4.1	58.1*	0.189
C[C@@H]1CN([C@H](C)CO)C(=O)c2cc(NC(=O)Nc3ccc(C(F)(F)F)cc3)ccc2O[C@@H]1CN(C)Cc1ccc(-c2ccccc2)cc1	2.3	-14.1	-0.031
C[C@@H]1CN([C@H](C)CO)C(=O)c2cccc(NC(=O)c3ccc(-c4nccs4)cc3)c2O[C@@H]1CN(C)Cc1ccc(C(=O)Nc2ccccc2N)cc1	?	80.7*	-0.459
Cc1noc(C)c1S(=O)(=O)Nc1ccc2c(c1)C(=O)N([C@@H](C)CO)C[C@@H](C)[C@H](CN(C)Cc1ccc3c(c1)OCO3)O2	0.3	1.2	-0.0958
CCOC(=O)C1C(=O)C(=O)Nc2ccccc21 (centres undefined)	/	/	0.0391
O=S(=O)(c1cccc(-c2nnc(-c3ccccc3)o2)c1)N1CCCC1	/	/	-0.138
C[C@@H]1CN([C@H](C)CO)C(=O)Cc2cc(NC(=O)Nc3ccc4c(c3)OCO4)ccc2O[C@@H]1CN(C)Cc1ccc(-c2ccccc2)cc1	-28.7	61.6*	-0.223
Cc1ccc(S(=O)(=O)Nc2ccc3c(c2)C(=O)N([C@H](C)CO)C[C@H](C)[C@H](CN(C)Cc2ccc(Cl)c(Cl)c2)OCCCC[C@@H](C)O3)cc1	-45.2	76.9*	-0.431
C[C@H](CO)N1C[C@H](C)[C@H](CN(C)CC2CCCCC2)Oc2c(NC(=O)Nc3ccccc3)cccc2C1=O	-38.2	11.0	3.1*
Ic1cccc(CSc2nnc(-c3ccncc3)o2)c1	/	/	1.14
Cc1noc(C)c1S(=O)(=O)Nc1ccc2c(c1)CC(=O)N([C@@H](C)CO)C[C@H](C)[C@H](CN(C)Cc1ccc(C(F)(F)F)cc1)O2	1.6	41.4	-0.0735
O=c1onc(-c2cccc(Cl)c2)n1-c1ccccc1	/	/	-0.313
COC1OC2COC(c3ccccc3)OC2CC1O (centres undefined)	/	/	-0.413
C[C@@H]1CN([C@@H](C)CO)C(=O)Cc2cc(NS(=O)(=O)c3cccs3)ccc2O[C@@H]1CN(C)Cc1ccc(C(=O)Nc2ccccc2N)cc1	-6.5	62.5*	-0.151
C[C@@H]1O[C@@H](O[C@@H]2C=C(CO)[C@H]3[C@H](O[C@@H]4O[C@H](CO)[C@@H](O)[C@H](O)[C@H]4O)OC=C[C@H]32)[C@H](O)[C@H](O)[C@H]1OC(=O)/C=C/c1ccccc1	/	/	-0.149
C[C@@H]1CN([C@@H](C)CO)C(=O)c2cc(NC(=O)Nc3ccc(C(F)(F)F)cc3)ccc2O[C@@H]1CN(C)Cc1ccc(-c2ccccc2)cc1	-34.2	64.0*	0.16
C[C@@H]1CN([C@@H](C)CO)C(=O)c2cc(NC(=O)C3CC3)ccc2O[C@H]1CN(C)C(=O)NC1CCCCC1	2.2	4.9	20.8*
C[C@@H]1CN([C@H](C)CO)C(=O)Cc2cc(NC(=O)Nc3ccc(F)cc3)ccc2O[C@@H]1CN(C)Cc1ccc(Cl)c(Cl)c1	-13.5	68.1*	-0.378
Oc1cc(C2CCCCC2)cc(C2CCCCC2)c1	/	/	0.00714
